Experimental data as given in ChEMBL document CHEMBL4513216, “Probing the Open Global Health Chemical Diversity Library for Multistage-Active Starting Points for Next-Generation Antimalarials” (ACS Infect Dis, 2020).

Test: Toxicity liver stage against HepG2, at 10uM
Format: cell-based
Set-up: test concentration 10 uM, cell line HepG2-A16-CD81EGFP
Conditions: human, HepG2-A16-CD81EGFP cells; read-out: INHIBITION
Method in brief: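 Uninfected HepG2-A16-CD81EGFP cells, 3 × 10^3 per well, 1536-well, plated on prespotted compound at 10 μM final, parasite-free screening media added to match infected plates; puromycin 10 μM positive, DMSO 0.5% negative; run in parallel with 48 h PbLuc assay at 37 °C, 5% CO2; viability by CellTiter-Glo luminescence, normalized to controls.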

SMILES | cytotoxicity at 10 µM [%]
CN1CC(c2ccccc2)CC12CCN(C(=O)c1cncc(Cl)c1)CC2 (stereo not given) | -12.6
O=C(NCCn1ccnc1)N1CCN(c2nccs2)CC1 | -3.68
Cc1cc(C)c(S(=O)(=O)Nc2c(C)noc2C)cc1C(=O)O | -8.18
COc1ccc(Nc2nc3c(C)nn(C)c3c(=O)n2C)cc1 | -0.103
CN(C)C(=O)CSc1nnc(CCNC(=O)OC(C)(C)C)o1 | 13.7
Cc1nc(C)c(COc2ccc(S(=O)(=O)N(C)C)cc2)s1 | -0.242
CCOc1ccc(CC(CNC(=O)c2ccoc2C)C(N)=O)cc1 (stereo not given) | 7.87
N#Cc1c2n(c3c(N)ncnc13)CCCCC2 | 15.1
Cc1cc(C(=O)N2CCOCC2c2nc(C)c[nH]2)nc(O)n1 (stereo not given) | 2.85
Cc1cccc(CN2C(=O)C[C@H]3[C@@H]2CCN3Cc2ccccn2)n1 | 6.97
CCCn1ncc(-c2ccnc(NC3CCCc4ccccc43)n2)c1C (stereo not given) | 20.6
CN(C(=O)Cn1nc(-c2ccccc2Cl)ccc1=O)C1CCS(=O)(=O)C1 (stereo not given) | 1.96
CC(C(=O)NCC1(c2cccc(Br)c2)CCC1)S(C)(=O)=O (stereo not given) | 6.88
COc1ccccc1C1(O)CCCN(C(=O)c2ccnn2C(C)C)C1 (stereo not given) | 2.59
Cn1nccc1-c1ncc2c(c1C(=O)O)CCN(Cc1cccnc1)C2 | 8.07
COc1ccc(CCC2CCCN(CC(=O)O)C2)cc1 (stereo not given) | 3.38
CNC(=O)CS(=O)(=O)Cc1coc(-c2ccc(F)cc2)n1 | -9.44
O=C1C[C@H]2[C@@H](CCN2C(=O)Cc2cccs2)N1Cc1cccnc1 | 7.48
COCCCNc1nc(CNC(=O)C2CCC2)cc(-c2ccco2)n1 | -11
CC(C)c1cc(C(=O)N2C[C@@H](C)[C@](O)(C3CC3)C2)[nH]n1 | 16.3
Cc1cccc(CN2C[C@@H]3CN(C(=O)c4ccco4)C[C@@H]3C2=O)c1 | -3.72
COCCN1CCC(CNC(=O)C2(C#N)CCCC2)CC1 | 6.93

SMILES | cytotoxicity at 10 µM [%]
O=C(Nc1ccc2c(c1)OCO2)N1CCN(CCc2ccccc2)CC1 | -9.28
CCC(NCc1ccccc1)c1ccccc1OCC(=O)NC (stereo not given) | 16.2
OC(CN1CCN(Cc2cccc(F)c2)CC1)C1CC1 (stereo not given) | -2.45
Cc1nccnc1C1CCN(C(=O)C(C)C)CC1 | 3.25
COC(=O)CN(Cc1ccccc1C)C(=O)COCC1CC1 | 6.87
O=C(COc1ccccc1)NCC1CC1 | 7.76
Cc1nc(C)n(Cc2cccc(NC(=O)N(C)CCC(C)O)c2)n1 (stereo not given) | -6.64
Cc1nc(CN2CCN(c3ccc(SC(C)C)nn3)CC2)cs1 | 5.71
Cc1ccsc1C(O)CNC(=O)Cc1ccc(F)cc1 (stereo not given) | 3.15
CC(C)=CCN1C[C@@H]2CC[C@H]1CN(C(=O)c1ccc(S(N)(=O)=O)cc1)C2 | -5.96
Cc1cnc(C(=O)N2Cc3ncn(C)c3C(COCC(C)C)C2)cn1 (stereo not given) | -112
CN(C)c1ncnc2c1CCN(C(=O)CN1CCCCC1)C2 | -0.747
Cc1nc(N)c2ccc(C3CCCCN3)nc2n1 (stereo not given) | -0.05
c1cc(-c2nn3c(CN4CCOCC4)nnc3s2)ccn1 | 11
N#Cc1c(F)cccc1NCCCOCC1CCOC1 (stereo not given) | -2.64
CC(O)CN1CCN(Cc2coc(-c3ccc(Cl)cc3)n2)CC1 (stereo not given) | -7.42
Cc1cnn(CC(=O)NCC2(O)CCCc3ccccc32)c1 (stereo not given) | -38
O[C@@H]1CN(CC2CC2)CC[C@H]1N1CCN(c2ccccc2F)CC1 | -50.3
Cc1cccc2c1cnn2CCCNC(=O)CCCC(=O)O | -11.1
CCSCCNc1cc(C)nc2c(C)c(C)nn12 | 5.88
Cc1nc2c(c(NC3CC3)n1)CCN(C(=O)CCO)CC2 | -68.3
CS(=O)(=O)N1CCCC12CCCN(C(=O)c1ccc[nH]1)C2 (stereo not given) | -145

SMILES | cytotoxicity at 10 µM [%]
Cc1nc(CN(CCS(C)(=O)=O)C(C)C)no1 | 0.329
CN(C)c1nc(N2CCCC2)nc2c1CCN(Cc1nccn1C)CC2 | -97.2
CN(C)C(=O)N1CC[C@@H](c2ccc3ccccc3c2)[C@H](O)C1 | -5.81
CCCC(O)CN1CC(C)(C)CN(C(=O)CCc2ccccc2)CC1=O (stereo not given) | -15.4
CN1CCC(O)(CNCc2ccc(F)c(C(F)(F)F)c2)CC1 | 3.08
COCCOc1ccc(F)cc1NCc1nc2ccccc2n1C | 6.29
COc1cc(C)ccc1OCc1nc(C(=O)N2CCC(C)CC2)co1 | -45
CNC(=O)[C@@H]1CN(Cc2ccccc2)C[C@H]1C(=O)c1ccc(F)cc1 | -0.17
O=C(c1nccc2ccccc12)N1CCCCC1Cn1cccn1 (stereo not given) | -4.31
CN(C)C(=O)N1CCC2(CCCN(Cc3cnn(C)c3)C2)C1 (stereo not given) | 4.91
CC[C@@H]1N(Cc2ccc(OC)cc2)CCC[C@]12CCC(=O)N2CCOC | 14
Cc1cccc(C(=O)N2CC(Cc3nccc4ccn(C)c34)C2)n1 | -40.5
CCc1cnc(NCCCN2CCC(O)CC2)nc1 | 3.44
O=C(CC1CC1)N1CC[C@@H]2[C@H](CC1)N(Cc1cccnc1)CCS2(=O)=O | 5.96
O=C(NCCc1csc(-c2cnccn2)n1)c1cnn[nH]1 | 6.46
CC(C)C(=O)N1CCN(Cc2cc(-c3ccncc3)nn2C)CC1 | 0.59
CCn1cnnc1C1CCN(C(=O)c2cnn(C(C)(C)C)c2)CC1 | 4.78
COCCN1CCC12CCN(C(=O)c1ccsc1)CC2 | -145
Cc1noc(C(C)N2CCN(Cc3cccc(C#N)c3)CC2)n1 (stereo not given) | -5.72
CNC(=O)C1CCCN1C(=O)NCCCc1cccc(F)c1 (stereo not given) | 2.75
CN1CC(=O)N(c2ccsc2)CC12CCN(C(=O)N1CCCC1)C2 (stereo not given) | -72.6
CC(CNC(=O)c1ccn(-c2ccc(F)cc2)n1)Cn1cccn1 (stereo not given) | -41.4

SMILES | cytotoxicity at 10 µM [%]
CCN1CCC(CNC(=O)c2cc(Cl)c[nH]2)CC1 | -9.4
c1ccc(CCN2CCCC2c2ccnc(Nc3cnccn3)n2)cc1 (stereo not given) | -3.65
O=C1COc2ccc(C(=O)NS(=O)(=O)c3cc(F)ccc3F)cc2N1 | -4.92
FC(F)(F)CCc1ccnc(NC2CCC(n3cnnc3)CC2)n1 (stereo not given) | -6.71
CCCC1(CO)CCCN(C(=O)CCCn2nc(C)cc2C)C1 (stereo not given) | -9.53
COc1ccc2[nH]cc(-c3ccnc(N4CCC(C)CC4)n3)c2c1 | -7.3
CC(C)NC(=O)CCNC(=O)Nc1cccc(-c2nccn2C)c1 | -1.39
Cn1cnc2c1CCN(c1ccnc(-c3ccccc3)n1)C2 | 7.51
COc1ccc(CNCC2CCN(CC(C)O)CC2)c2ccccc12 (stereo not given) | -11.5
c1ccc(CN2C[C@@H]3OCCN(CC4CCCO4)[C@@H]3C2)nc1 (stereo not given in full) | 0.616
Cc1nc(CC(=O)N2CCCN(c3ccc(F)cc3)CC2)cs1 | 3.35
CCc1[nH]ncc1C(=O)N1CCN(c2nccc(OC)n2)CC1 | 0.296
Cn1cccc1C(=O)N1CCC2(CCN2c2ncccn2)C1 (stereo not given) | 10.7
COC(=O)N1CC(C)=C(C)CN1C(=O)Nc1cccc(Cl)c1 | 0.359
c1nc(N2CCc3nc[nH]c3C2)c2cc[nH]c2n1 | -5.71
CCCOc1cc(C)ccc1NC(=O)N(C)Cc1cnn(C)c1 | -11.1
O=C(Cc1cn2ccsc2n1)N(Cc1ccco1)CC1CCCO1 (stereo not given) | 7.07
COc1cccc(-c2noc(-c3ccc(NCCCN)nc3)n2)c1OC | -1.43
CN1CCN(c2cc(CCNC(=O)C3CCC3)nc(C3CC3)n2)CC1 | 0.462
c1csc(-c2noc(CN3CCCC3Cn3cccn3)n2)c1 (stereo not given) | -12.7
CNC(=O)N1CCc2cc(C(=O)N(C)C)c(NCC3CC3)nc2CC1 | -0.395
Cc1nc(C2(O)CCCNCC2)sc1CCOc1ccc(Cl)cc1 (stereo not given) | 12.7

SMILES | cytotoxicity at 10 µM [%]
O=C(c1cnccn1)N1C[C@@H](OCc2cccnc2)[C@H]2OCCC[C@H]21 | -2.78
COc1ccc(CNC(=O)NCCc2csc(C)n2)cn1 | -7.05
Cn1c(=O)cc(C(=O)NC(Cc2ccsc2)c2cccnc2)[nH]c1=O (stereo not given) | 0.913
CCn1nc2c(cc1=O)CN(Cc1nc(-c3ccccn3)no1)CC2 | -5.13
O=C(c1ccncc1)N1CCC2(CC1)CC(Oc1cccnc1)CO2 (stereo not given) | -3.66
CC(NCC(=O)Nc1ccc(N2CCCCCC2)cc1)c1cccs1 (stereo not given) | 1.8
Cc1cc(C)c(CNC(=O)NCc2cc(F)cc(F)c2)c(=O)[nH]1 | -4.98
CN(CCC(=O)NC1CC1)Cc1ccc(Cl)s1 | 7.83
CCc1nc(C)cc(N2CCN(C(=O)[C@@H]3C[C@H]4C=C[C@@H]3C4)CC2)n1 | 5.68
CCCc1nnc(SCC(=O)Nc2cc(C(C)(C)C)nn2C)[nH]1 | 10.7
CC(C)N1CCCn2nc(C(=O)NCc3ccccc3F)cc2C1 | -4.87
CNC(=O)c1ccc(-n2c(COCC(=O)O)nc3c(C)cccc32)o1 | -3.33
CCC[C@H]1CN(C2CCOCC2)C[C@@H]1NC(=O)CCCn1ccnc1 | 8.06
COc1cc(F)c(-n2cnc(CCNC(C)=O)c2)cc1F | -12.1
Cn1cnc(S(=O)(=O)N2C[C@H]3CC[C@@H](C2)N(Cc2ccccn2)C3)c1 | 7.27
COCCN1CCC(CNC(=O)c2c[nH]c(=O)c(Cl)c2)CC1 | 9.05
CN(CCC(F)(F)F)C(=O)c1nc(S(C)(=O)=O)n2ccccc12 | -7.51
COc1ccc(C(=O)C2CCCN(c3cc(C#N)ccn3)C2)cc1OC (stereo not given) | -0.312
Cc1ccc(CN2CCc3c(C(=O)N(C)C)n[nH]c3C2)o1 | 2.14
CC(C)(C)c1cnc(CN(Cc2cccnc2)CC2CCCO2)o1 (stereo not given) | 5.82
CNc1cncc(C2CCCN2C(=O)c2ccc3nc(C)[nH]c3c2)n1 (stereo not given) | -8.94
CC(=O)N1CCN(C(=O)C(C)n2cncn2)CC1 (stereo not given) | 1.64
